# Assay outcomes: PubChem, several laboratories
# Compounds with a hit are over-represented: about 10% of the library has one in this group of screens.
# Diaph act CS: compounds boosting diaphorase resazurin reduction – biochemical, uHTS, resorufin fluorescence, counter-screen for diaphorase-coupled primary assays, primary screen; 190,000 compounds, 0.005% hits; Diaphorase/resazurin coupled assay, 16 min; active compounds read high; 1 = vehicle wells, 0 = NADH-free wells; activation factor at 20 µM; AID 1229, 2008;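 active = diaphorase activity raised at least twofold by the compound at 20 µM; inactive = activation factor below 2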
#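 Material: purified diaphorase enzyme from Clostridium kluyveri; Also added: 0.114 mM NADH and 0.1 mM resazurin, final amounts; Doses: single compound dose of 20 µM, 1% DMSO final; Times: 16 min enzyme reaction, ambient temperature; Detection: resorufin fluorescence, excitation 544 nm, emission 590 nm; Measure: increased resorufin signal from activators or reducing compounds.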
# PMI act satM6P: human PMI activators, high substrate, primary screen, biochemical, fluorescence intensity, near-saturating mannose 6-phosphate. Mannose-6-phosphate isomerase (Homo sapiens), P34949. coupled PMI enzyme assay, resazurin fluorescence, 20 min; active compounds read high; 1 = untreated enzyme, 0 = substrate-free blank. activation factor at 20 µM. 190,000 compounds, 0.34% hits;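 active = activation factor of 2 or more at 20 µM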
# Target sequence (P34949 whole entry, looked up): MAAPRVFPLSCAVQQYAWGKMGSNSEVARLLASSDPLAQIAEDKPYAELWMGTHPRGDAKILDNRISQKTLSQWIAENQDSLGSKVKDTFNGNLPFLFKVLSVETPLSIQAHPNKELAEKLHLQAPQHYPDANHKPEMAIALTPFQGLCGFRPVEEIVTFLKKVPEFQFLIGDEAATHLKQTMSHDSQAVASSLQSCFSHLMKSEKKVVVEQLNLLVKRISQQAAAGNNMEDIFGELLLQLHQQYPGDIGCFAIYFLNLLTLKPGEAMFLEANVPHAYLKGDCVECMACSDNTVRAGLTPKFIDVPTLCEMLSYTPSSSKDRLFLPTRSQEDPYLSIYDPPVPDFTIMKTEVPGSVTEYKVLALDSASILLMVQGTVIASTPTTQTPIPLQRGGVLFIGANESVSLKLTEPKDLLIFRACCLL
#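 Test system: human phosphomannose isomerase with PGI, G6PDH, diaphorase coupling enzymes; Amount: PMI at 15 ng/mL final; Reagent: Mannose-6-phosphate 1.0 mM (near-saturating) plus 0.22 mM NADP+; Timing: 20 min, room temperature; Technique: resorufin fluorescence at Ex 544/Em 590 nm; Dosing: 20 µM single dose.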
# WT yeast gro inh: growth inhibition of WT strain, primary screen, mitochondrial fusion inhibitor project, WT and mutant strains, chemical genetic. mitochondrial fusion phenotypic screen. inhibition, % at 10 µM. 190,000 compounds, 2.1% hits. AID 1362, 2008; in the data active = inhibition above about 58%; tested in S. cerevisiae
# PMI activator: activators of human PMI, primary screen, biochemical, fluorescence intensity, near-Km mannose 6-phosphate. purified human PMI, coupled resazurin fluorescence, 20 min; active compounds read high; 1 = vehicle control, 0 substrate-free wells. activation factor at 20 µM. 190,000 compounds, 0.005% hits. Mannose-6-phosphate isomerase (Homo sapiens), P34949;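 active = activation factor of 2 or more at 20 µM, relative to plate controls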
# L major viab: Leishmania major promastigote growth inhibition, primary screen | Leishmania major promastigotes, resazurin fluorescence viability | inhibition, % at 10 µM | 200,000 compounds, 9% hits; in the data active = inhibition above about 50%;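 also: promastigotes grown with compound for 44 hours at 28 °C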
# An asterisk follows results filed as active; nt = no result given.
SMILES,Diaph act CS,PMI act satM6P,WT yeast gro inh,PMI activator,L major viab
O=C(Nc1ccccc1-c1nc2ccccc2s1)c1ccc(Br)o1,0.9,1,-1.4,1,-1.3
Cc1ccc(S(=O)(=O)Nc2ccc3c4c(cccc24)CC3)c(C)c1,nt,nt,nt,nt,5.5
C=CCN1C(=O)CSc2ccc(C(=O)NCc3ccco3)cc21,0.9,0.9,7.3,1.1,0.3
CC1=CC(C)(C)Nc2ccc(OC(=O)CN3C(=O)c4cccc5cccc(c45)C3=O)cc21,0.4,0.4,9.6,0.5,95.0*
COc1ccc(C2SCCN2C(=S)Nc2ccc(F)cc2)cc1 (stereo not drawn),0.8,0.8,-4.4,0.8,21.7
Cc1cc(NCc2ccccc2)nc(-c2ccccc2O)n1,0.7,0.8,61.5*,0.8,24.7
CCOc1ccc2nc(NC(=O)C(NS(=O)(=O)c3cccc4nsnc34)C(C)C)sc2c1 (stereo not drawn),0.8,1,3.4,1,52.2*
O=C(CSCc1c(Cl)cccc1Cl)N1CCOCC1,0.9,0.8,15.2,0.8,-3.0
CCN(CC(=O)NCc1ccc(F)cc1)CC(=O)Nc1ccc(S(=O)(=O)N2CCCC2)cc1,0.9,1,-8.0,1,98.3*
COCCn1c(-c2ccc(OC)cc2)nc2oc3cc(OC)ccc3c(=O)c2c1=O,0.9,1.1,13.0,1,55.0*
CCC(C)c1ccccc1NC(=O)COC(=O)CCc1cc(OC)c(OC)c(OC)c1 (stereo not drawn),0.9,0.9,2.0,0.9,51.4*
CC(=O)Nc1ccc(OS(=O)(=O)c2ccc([N+](=O)[O-])cc2)cc1,0.9,0.9,-14.4,1,22.7
CC(=O)Nc1cccc(-c2csc(Nc3ccc(Cl)cn3)n2)c1,0.8,0.9,76.1*,0.9,39.8
Cc1cccc2cc(C(c3nnnn3Cc3ccccc3)N3CCN(c4ccccc4)CC3)c(=O)[nH]c12 (stereo not drawn),0.7,0.9,25.2,0.7,51.3*
O=C(CN1CCN(C/C=C/c2ccccc2)CC1)NCc1ccccc1,1,1.1,10.3,1,63.3*
CC1(C)CC(=O)C2=C(C1)N(c1ccc(F)cc1)C(=O)CC2c1cccnc1 (stereo not drawn),0.9,1,2.6,1,-6.6
O=C(NCCOC12CC3CC(CC(C3)C1)C2)c1cccc(Br)c1,0.8,1,41.7,0.9,93.7*
COc1ccccc1CC(Cc1nc2ccccc2[nH]1)c1nc2ccccc2[nH]1 (stereo not drawn),0.9,1,11.2,0.9,98.2*
COC(=O)c1ccc(CSc2nnc(NC(C)C)s2)o1,0.9,1.1,0.5,1,-5.8
CCc1nc(SCC(=O)Nc2sc(C)c(C)c2C(=O)OC)c2ccccc2n1,0.8,1,-10.3,1,31.4
COc1ccc(-c2nc3ccccc3[nH]2)cc1,1,1,71.2,1,29.9
Cc1cc(C)c(S(=O)(=O)N(CC(=O)O)CC(=O)O)c(C)c1,1.2,1.2,2.1,1.1,-8.7
O=C(CSc1nnc(-c2ccco2)n1Cc1ccccc1)c1ccccc1,0.9,1.1,-10.8,1.2,13.8
Cc1nnc(NC(=O)CSc2ccc(-c3ccccn3)nn2)s1,1,1.2,-24.5,1,-10.4
CC(C)n1c2ccccc2c2nnc(SCC(=O)Nc3ccccc3C(=O)O)nc21,0.9,1.1,8.2,1.3,-8.1
SMILES,Diaph act CS,PMI act satM6P,WT yeast gro inh,PMI activator,L major viab
CN(C)c1ccc(N/C=C/C(=O)C(C)(C)C)cc1,0.8,0.9,-9.2,0.8,53.6*
c1ccc(CNc2ccc(CNc3ncn[nH]3)cc2)cc1,1,0.9,-15.1,1,64.3*
C=CCc1cc(/C=N/NC(=O)CSc2nnc(CCCc3ccc(OC)cc3)o2)cc(OC)c1O,1,1,13.1,1,-0.2
CN1C(=O)/C(=C/c2ccccc2OCc2cccc(F)c2)NC1=S,0.8,0.8,14.0,0.8,6.8
Cc1noc(C)c1CSCc1ccc(Cl)cc1,0.9,1,10.2,0.9,1.0
Cc1cc(Cl)ccc1C(=O)C1CCCN(C(=O)c2ccc3ncccc3c2)C1 (stereo not drawn),0.9,1,7.6,0.9,-4.1
CN(C)CCCN(Cc1ccccc1)C(=S)Nc1ccc(SC(F)F)cc1,1,1,9.6,0.9,100.0*
O=[N+]([O-])c1ccc(N/N=C\c2cccn2-c2ccccc2)nc1,0.8,0.7,60.6*,0.8,30.1
O=C(O)/C(=C\c1ccc(Br)cc1)c1ccc(S(=O)(=O)N2CCCCC2)s1,0.8,1,3.3,0.9,-5.4
CC(C)C(=O)NC(c1ccc([N+](=O)[O-])cc1)c1c(O)ccc2ccccc12 (stereo not drawn),0.6,0.4,33.6,0.7,97.2*
Cc1ccc(C(=O)COC(=O)c2ccc3c(c2)C(=O)N(c2cccc4ncccc24)C3=O)cc1,1,1.2,1.5,1,75.6*
CCc1ccc2[nH]c(=O)c(CN(CCCN3CCOCC3)C(=O)Nc3ccccc3)cc2c1,0.9,1,1.2,0.9,21.1
COc1ccccc1CNC(=S)Nc1ccc2nc(N3CCN(C)CC3)cc(C)c2c1,1.1,0.8,17.9,1,100.4*
COc1ccc(NC(=O)C2CCN(S(=O)(=O)c3cccnc3)CC2)cc1Cl,0.9,0.9,4.8,1.1,-10.0
COc1ccc(Cn2cc(F)c(=O)n(CCC(C)C)c2=O)cc1[N+](=O)[O-],0.9,0.9,14.6,0.9,-2.9
COc1ccc(CN2CCSCC2)cc1C,0.9,1,-10.9,0.9,78.4*
O=C(COC(=O)[C@@H]1CC(O)CN1S(=O)(=O)c1ccc2c(c1)OCCO2)Nc1ccccc1F (stereo partly drawn),1,1.1,1.0,1.1,-10.1
Cc1ccccc1-n1c(C)cc(/C=N/Nc2ccc([N+](=O)[O-])cn2)c1C,0.9,1,-2.9,0.9,-2.6
CCOc1cc(CNCCO)c(Cl)cc1OCC(=O)NCCc1ccccc1,1,1,52.9,1,90.8*
C/C(=N/NS(=O)(=O)c1ccc(Cl)cc1)c1cccc(NC(=O)c2ccc(Cl)cc2Cl)c1,0.9,0.9,-15.1,0.9,96.9*
Cc1ccc(NC(=O)CCSCCc2ccccn2)cc1,0.9,1,5.2,1,-4.7
Cc1cccc(Nc2ncnc3ccccc23)c1,0.9,0.8,-21.6,0.9,87.8*
COc1cc(-c2nc(-c3ccc4c(c3)-c3ccccc3S4(=O)=O)c(-c3ccccc3)[nH]2)cc(OC)c1O,0.8,1,11.2,1,91.4*
